Compound activity: PubChem, The Scripps Research Institute Molecular Screening Center
The list is not random: actives were taken first. Their share in the collection is about 3%.
5-HT1A blocker: 5-HT1a (human) receptor antagonism; P08908; actives 0.68% (n = 62,000); CHO 5-HT1a Ga15 NFAT-bla reporter, antagonist mode; inhibition, % at 10 µM;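 active means inhibition above the mean of all tested compounds plus 3 SD, cut at about 43% in these data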;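 further: receptor stimulated by 5-CT agonist at 100 nM near EC80; beta-lactamase reporter measured by ratiometric fluorescence of a cleavable substrate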
Target sequence (P08908 whole entry, looked up): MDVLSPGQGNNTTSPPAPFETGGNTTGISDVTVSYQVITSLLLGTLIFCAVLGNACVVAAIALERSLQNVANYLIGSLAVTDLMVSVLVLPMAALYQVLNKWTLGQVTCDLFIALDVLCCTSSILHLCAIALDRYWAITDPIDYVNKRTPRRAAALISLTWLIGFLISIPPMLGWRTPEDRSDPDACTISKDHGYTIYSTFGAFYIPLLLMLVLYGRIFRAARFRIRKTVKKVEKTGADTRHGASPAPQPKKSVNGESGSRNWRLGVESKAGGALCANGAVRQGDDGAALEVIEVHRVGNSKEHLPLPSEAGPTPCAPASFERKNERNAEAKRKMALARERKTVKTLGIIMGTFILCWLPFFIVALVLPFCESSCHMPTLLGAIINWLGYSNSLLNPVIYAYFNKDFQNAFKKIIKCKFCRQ
HTR1E agonist: 5-HT1E (human) receptor agonism; actives 0.69% (n = 65,000); CHO 5-HT1E Ga15 NFAT-bla reporter, FRET; 0% DMSO wells, 100% control agonist wells; P28566; activation, % at 6 µM;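 active means activation above a set limit, the screen-wide mean activation plus 3 SD, cut at about 8.5% in these data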
5HT1E antag: blocks the human 5-HT1E serotonin receptor; P28566; CHO 5-HT1E Ga15 NFAT-bla reporter, FRET, antagonist; inhibition, % at 6 µM; actives 0.99% (n = 65,000); AID 571;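 active means inhibition above a set limit, the mean inhibition across every tested compound plus 3 SD, cut at about 29% in these data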;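 further: signal is the 460 over 535 nm emission ratio of beta-lactamase substrate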
HTR1A agonist: activates the human 5-HT1a serotonin receptor; activation, % at 10 µM; actives 0.56% (n = 65,000); AID 567; P08908; CHO 5-HT1a Ga15 NFAT-bla reporter, FRET ratio; 0% basal, 100% maximal reference agonist;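 active means activation above the screen-wide mean activation plus 3 SD, cut at about 19% in these data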
S1P1 ag pot: agonists and agonism potentiators of human S1P1 receptor; P21453; S1P1 CRE-bla cells, forskolin, beta-lactamase FRET, potentiator mode; S1P1 agonist co-added at EC20, 2 nM; 100% = saturating reference agonist, 0% = basal; activation, % at 9.5 µM; actives 0.57% (n = 56,000); AID 449;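 active means activation above a cutoff set at the mean activation of all tested compounds plus 3 SD, cut at about 54% in these data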;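 further: forskolin at 4 µM as EC80 and the EC20 agonist is SEW2871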
S1P3 agonist: S1P3 (human) receptor agonism; S1P3 NFAT-BLA reporter cells, FRET ratio; relative to 1 µM S1P, basal subtracted; activation, % at 4.5 µM; actives 0.1% (n = 60,000); AID 373;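 active means activation above the screen-wide mean plus 3 SD, cut at about 4.5% in these data, passing the limit was not always enough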
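Assay system: stable CHO line with human S1P3, Gα16, NFAT-BLA reporter; Detection: FRET β-lactamase substrate fluorescence, excitation 405 nm, 460/535 nm emission ratio, background-subtracted; Read-out: percent activation versus median 1 µM S1P response, basal-subtracted, per plate; Incubation: cells plated overnight, compound 4 h 37 °C, substrate 2 h RT.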
Large screens that a line does not name were inactive.

CC(C)(C)NC(=O)COC(=O)Cc1ccc(Cl)cc1	none (no result: S1P1 ag pot, S1P3 agonist)
CC(C)(C)OC(=O)NCCc1nnc(S(=O)(=O)Cc2ccc(Cl)cc2Cl)o1	5-HT1A blocker 68.7
COC(=O)/C=C/S(=O)(=O)c1ccc(NC(C)=O)cc1	5-HT1A blocker 82, 5HT1E antag 67
CC(=O)NC(NC(C)=O)c1ccc(N(C)C)cc1	none
Cc1ccc2nc3c(cc(C(N)=S)c(=N)n3CCCOC(C)C)c(=O)n2c1	none
O=C(CSc1nc(-c2cccs2)cc(C(F)(F)F)n1)NCc1ccco1	none
Cc1cc(C(=O)Nc2c(F)cc(F)cc2Br)no1	none
N=c1n(CCN2CCCC2)c2ccccc2n1CC(O)c1ccco1 (configuration not stated)	none
CCCCn1c(CN2CCN(C(=O)c3ccco3)CC2)nc2c1c(=O)n(C)c(=O)n2C	none
Cn1c(Cn2nnc3ccccc32)nnc1SCC(=O)N1CCc2ccccc21	none
O=C(Cc1ccc(-n2cccc2)cc1)NCc1cccs1	5HT1E antag 51
O=C(CC(Sc1ccccc1)c1cccs1)c1ccco1 (configuration not stated)	none
C[N+]1=C2CCCCCN2C(O)(c2ccccc2)C1 (configuration not stated)	HTR1E agonist 51, HTR1A agonist 20
CCNc1nc2c(c(=O)n(Cc3ccccc3)c(=O)n2C)n1Cc1ccccc1	HTR1A agonist 37.4
C=CCOc1cccc(C2c3c(oc4ccc(F)cc4c3=O)C(=O)N2CCCN2CCOCC2)c1 (configuration not stated)	none
N#Cc1c(N)nc(SCc2ccncc2)c(C#N)c1-c1cccs1	5HT1E antag 43
O=C(Nc1cccc(C(F)(F)F)c1)N1CCC(c2nc(-c3ccc(F)cc3)no2)CC1	S1P1 ag pot 58.3
FC(F)(F)c1cccc(N2CCN(Cc3ccoc3)CC2)c1	HTR1E agonist 13.9 (no result: S1P1 ag pot)
Cc1ccc(-c2nnc(SCC(=O)Nc3ccccc3F)o2)cc1	none
O=C(O)CC(NC(=O)COc1ccc(Cl)cc1Cl)C(=O)O (configuration not stated)	none (no result: 5-HT1A blocker)
O=C(Cc1cccs1)N(Cc1ccco1)C1(C(=O)NC2CCCC2)CCCCC1	5-HT1A blocker 62.7 (no result: S1P1 ag pot, S1P3 agonist)
CCNc1nc(CC)nc2c1oc1ccccc12	5HT1E antag 28.7 (no result: S1P1 ag pot, S1P3 agonist)
CCOC(=O)CN(C(=O)CSc1nnc(-c2cccc(OC)c2)o1)c1ccc(F)cc1	S1P1 ag pot 81.5
O=C(NCc1ccco1)Nc1ccc2nsnc2c1	5-HT1A blocker 59
CS(=O)(=O)n1nc(OC(=O)c2cccc3ccccc23)cc1N	5-HT1A blocker 43, S1P1 ag pot 65
COc1ccc(-c2cc(-c3cccs3)c(C#N)c(SCC(=O)NCc3ccco3)n2)cc1	5HT1E antag 32
COC(=O)CN(c1ccc(OC)cc1)S(=O)(=O)c1ccc(OC)c(OC)c1	HTR1A agonist 19.5 (no result: S1P1 ag pot)
CC(C)CC(c1nnnn1CC1CCCO1)N1CCN(c2nc3ccccc3s2)CC1 (configuration not stated)	none
O=C(OCn1nnc2ccccc2c1=O)c1cc2ccccc2o1	none
O=C(CCn1c(=O)c2ccccc2n(Cc2cc(=O)n3ccccc3n2)c1=O)NCc1ccco1	none
O=C(NC1CCCC1)C1C2C=CC3(CN(Cc4cccs4)C(=O)C13)O2 (configuration not stated)	none
O=C(NCCN1CCN(Cc2ccccc2)CC1)C1c2ccccc2C(=O)N2CCc3ccccc3C12 (configuration not stated)	5-HT1A blocker 59
CCn1nnc(-c2ccccc2NS(=O)(=O)c2ccc(C(=O)OC)cc2)n1	5HT1E antag 33.9
c1ccc(CNc2ncnc3ccccc23)cc1	S1P1 ag pot 105.7
COc1cc(CN2CCN(c3cccc(C)c3C)CC2)cc(OC)c1O	HTR1E agonist 57.0
c1ccc2c(c1)CCN(c1ncnc3c1[nH]c1ccccc13)C2	5HT1E antag 46.4, S1P1 ag pot 112.8 (no result: 5-HT1A blocker)
COc1cccc2c1C(=O)c1c(O)c3c(c(O)c1C2=O)C[C@@](O)(C(C)=O)C[C@@H]3O[C@H]1C[C@H](N)[C@H](O)[C@H](C)O1	5HT1E antag 57 (no result: 5-HT1A blocker)
COc1ccc(NC(=O)CN(c2cc(C)cc(C)c2)S(=O)(=O)c2c(C)noc2C)cc1OC	none
Cc1c[nH]c2cccc(OCC(O)CNC(C)(C)C)c12 (configuration not stated)	5-HT1A blocker 82
CCn1c2ccccc2c2nnc(SCN3C(=O)c4ccccc4C3=O)nc21	5HT1E antag 38 (no result: S1P1 ag pot)
Cc1ccc2[nH]c(=O)c(CN(Cc3ccco3)C(=O)c3ccncc3)cc2c1	none
CC(C)(C)SCCNC(=O)c1ccc(NS(C)(=O)=O)cc1	none
CC(C)(C)Nc1nc(OCC(F)(F)F)nc(OCC(F)(F)F)n1	none
O=C(c1ccco1)N(CCCN1CCOCC1)c1nc(-c2ccc(F)cc2)cs1	none
COc1ccc(OCC(O)Cn2c(Nc3cccc(C)c3)nc3c2c(=O)n(C)c(=O)n3C)cc1 (configuration not stated)	none (no result: 5-HT1A blocker)
Cc1ccc(-c2nc(NC(=O)CSc3nnnn3-c3ccccc3)ns2)cc1	5-HT1A blocker 50
CCn1c(=O)c(C(=O)Nc2nc3ccccc3[nH]2)c(O)c2ccccc21	5-HT1A blocker 57, 5HT1E antag 64
N#CCCSc1ccccc1NC(=O)c1ccc(S(=O)(=O)N2CCCC2)cc1	none
C=CCc1ccccc1OCC(O)CN(C(C)C)C(C)C (configuration not stated)	HTR1E agonist 19
COc1ccc(N2CCn3c2nc2c3c(=O)n(CCCc3ccccc3)c(=O)n2C)cc1	none
CCOC(=O)N1CCC(NC(=O)c2cccc3c2C(=O)N(CCOC)C3)CC1	none
Cc1cccc(OCc2nc(C#N)c(NCc3ccc4c(c3)OCO4)o2)c1	5-HT1A blocker 42.9 (no result: S1P1 ag pot, S1P3 agonist)
COc1ccc(OC)c(CNc2nc3ccccc3n2CCN2CCCCC2)c1	none
CC(=O)NCCOc1nc(N(C)C)nc(N2CCOCC2)n1	HTR1A agonist 26
CC1=C(C(=O)OCc2ccc3c(c2)OCO3)C(c2ccc(F)cc2)NC(=O)N1 (configuration not stated)	5HT1E antag 29, S1P1 ag pot 94
CSc1ccc2nnc(-c3cccc(F)c3)n2n1	HTR1A agonist 19.6
